ChEMBL document CHEMBL4017491, “Phthalazino[1,2-b]quinazolinones as p53 Activators: Cell Cycle Arrest, Apoptotic Response and Bak-Bcl-xl Complex Reorganization in Bladder Cancer Cells” (J Med Chem, 2017)
pIC50: −log10 of the molar value. The source made the active and inactive calls. The rule behind the calls is not given here.

Assays:
[1] = test system: J82; test: Cell cycle arrest in human J82 cells assessed as accumulation at G1 phase at 1 uM after 48 hrs by propidium iodide staining based FACS analysis (reference value: 42.29 %); format: functional
Summary of the method: (§1)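 Cells treated with 1−10 μM for 48 h, trypsinized, and fixed in 70% ethanol. Stained with 50 μg/mL propidium iodide and phase distribution analyzed by flow cytometry. Mean ± SD from three independent measurements.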

[2] = test system: J82; test: Cell cycle arrest in human J82 cells assessed as accumulation at S phase at 1 uM after 48 hrs by propidium iodide staining based FACS analysis (reference value: 46.79 %); format: functional; summary of the method: as §1
[3] = test system: J82; test: Cell cycle arrest in human J82 cells assessed as accumulation at G2 phase at 1 uM after 48 hrs by propidium iodide staining based FACS analysis (reference value: 10.92 %); format: functional; summary of the method: as §1
[4] = test system: J82; test: Cell cycle arrest in human J82 cells assessed as accumulation at G1 phase at 10 uM after 48 hrs by propidium iodide staining based FACS analysis (reference value: 42.29 %); format: functional; summary of the method: as §1
[5] = test system: J82; test: Cell cycle arrest in human J82 cells assessed as accumulation at G2 phase at 10 uM after 48 hrs by propidium iodide staining based FACS analysis (reference value: 10.92 %); format: functional; summary of the method: as §1
[6] = target: Cellular tumor antigen p53 (Homo sapiens) (UniProt P04637); test: Activation of p53 in human T24 cells assessed as p53 phosphorylation after 24 hrs by Western blot analysis; format: cell-based
Summary of the method: (§2)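 T24 cells, 3 × 10^5 per well, grown to 85−95% confluence, then exposed to 0−10 μM for 24 h. Whole-cell extracts in sample buffer run on SDS-polyacrylamide gels and transferred to nitrocellulose. Blots probed with primary antibodies and AP-linked anti-rabbit IgG, detected by ECL. Blots stripped and reprobed for β-actin as loading control.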

[7] = test system: DU-145; test: Antiproliferative activity against human DU145 cells harboring p53 mutant by MTT assay; format: functional, cell-based
Summary of the method: (§3)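 Cell lines cultured in RPMI 1640 with 10% FBS. Viability read by MTT (5 mg/mL, 4 h at 37 °C), with formazan dissolved in DMSO and absorbance taken at 490 nm. Viability (%) = A490 treated / A490 control × 100. IC50 taken from dose-response curves, from three independent experiments each run in triplicate.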

[8] = target: Cellular tumor antigen p53 (Homo sapiens) (UniProt P04637); test: Activation of p53 in human T24 cells assessed as increase in p21 level up to 10 uM after 24 hrs by Western blot analysis; format: cell-based; summary of the method: as §2
[9] = test system: T-24; test: Cell cycle arrest in human T24 cells assessed as effect on cyclin D expression up to 10 uM after 24 hrs by Western blot analysis; format: functional, cell-based; summary of the method: as §2
[10] = target: Cellular tumor antigen p53 (Homo sapiens) (UniProt P04637); test: Activation of p53 in human T24 cells assessed as increase in p21 protein expression after 24 hrs by Western blot analysis; format: cell-based
[11] = test system: T-24; test: Induction of apoptosis in human T24 cells by Annexin V-FITC/propidium iodide based flow cytometric analysis; format: functional, cell-based
[12] = test system: T-24; test: Effect on Bcl-Xl expression in human T24 cells up to 10 uM after 24 hrs by Western blot analysis; format: functional, cell-based; summary of the method: as §2
[13] = test system: T-24; test: Induction of apoptosis in human T24 cells assessed as apoptotic inducing factor translocation from mitochondria to nucleus at 1 to 10 uM after 48 hrs by Hoechst 33258 staining based fluorescence confocal microscopic analysis; format: functional, cell-based
Summary of the method: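 T24 cells on glass slides, treated for 48 h. Fixed in 4% paraformaldehyde, permeabilised with 1% Triton X-100, nuclei stained with Hoechst 33258 (final 0.5 μg/mL). Imaged by confocal fluorescence microscopy.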

[14] = test system: NCI-H460; test: Antiproliferative activity against human NCI-H460 cells by MTT assay; format: functional, cell-based; summary of the method: as §3
[15] = test system: HeLa; test: Antiproliferative activity against human HeLa cells by MTT assay; format: functional, cell-based; summary of the method: as §3
[16] = test system: T-24; test: Antitumor activity against human T24 cells xenografted in BALB/C nude mouse assessed as tumor growth inhibition at 6 mg/kg, ip administered every 2 days for 16 days relative to control; format: functional; details: T-24, ip, read-out: TGI
[17] = test system: Mus musculus; test: Toxicity in BALB/C nude mouse xenografted with human HepG2 cells assessed as change in body weight at 6 mg/kg, ip administered every 2 days for 16 days; format: organism-based; details: in vivo
Summary of the method: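 HepG2-xenografted male BALB/C nude mice treated ip at 6 mg/kg every 2 days; vehicle was 5% DMSO in saline. Body weight recorded three times weekly and at the end of treatment.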

[18] = test system: T-24; test: Downregulation of Bak protein expression in human T24 cells at 10 uM after 24 hrs by Western blot method; format: functional, cell-based; summary of the method: as §2
[19] = test system: Escherichia coli; test: Induction of DNA damage in Escherichia coli pBR322 DNA assessed as effect on mobility rate at 1 to 10 uM after 1 hr by DNA relaxation assay
Summary of the method: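 Plasmid pBR322 incubated 1 h with 1–10 μM in 5 mM Tris-HCl, 50 mM NaCl, pH 7.2. Samples run on 1.5% agarose and stained with 0.5 μg/mL ethidium bromide. Lane controls: 1% DMSO (negative) and ethidium bromide (positive).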

[20] = test system: T-24; test: Effect on cell cycle distribution in human T24 cells assessed as live cells at 1 uM after 1 hr by Annexin V-FITC/propidium iodide staining based FACS analysis (reference value: 98.3%); format: functional
[21] = test system: T-24; test: Effect on cell cycle distribution in human T24 cells assessed as late apoptotic cells at 1 uM after 1 hr by Annexin V-FITC/propidium iodide staining based FACS analysis relative to control; format: functional
[22] = test system: T-24; test: Effect on cell cycle distribution in human T24 cells assessed as live cells at 5 uM after 1 hr by Annexin V-FITC/propidium iodide staining based FACS analysis (reference value: 98.3%); format: functional
[23] = test system: T-24; test: Effect on cell cycle distribution in human T24 cells assessed as late necrotic cells at 5 uM after 1 hr by Annexin V-FITC/propidium iodide staining based FACS analysis (reference value: 1.71%); format: functional
[24] = test system: T-24; test: Effect on cell cycle distribution in human T24 cells assessed as late apoptotic cells at 10 uM after 1 hr by Annexin V-FITC/propidium iodide staining based FACS analysis relative to control; format: functional
[25] = target: Cellular tumor antigen p53 (Homo sapiens) (UniProt P04637); test: Activation of p53 in human T24 cells assessed as decrease in MDM2 protein level up to 10 uM after 24 hrs by Western blot analysis; format: cell-based; summary of the method: as §2
[26] = test system: T-24; test: Induction of apoptosis in human T24 cells assessed as necrotic cells at 5 uM by Annexin V-FITC/propidium iodide based flow cytometric analysis (reference value: 8.53%); format: functional
[27] = test system: T-24; test: Induction of apoptosis in human T24 cells assessed as live cells at 10 uM by Annexin V-FITC/propidium iodide based flow cytometric analysis (reference value: 89.5%); format: functional
[28] = test system: T-24; test: Induction of apoptosis in human T24 cells assessed as activation of caspase-3 at 5 uM by FITC-DEVD-FMK based flow cytometric analysis (reference value: 2.8%)
[29] = test system: T-24; test: Induction of apoptosis in human T24 cells assessed as activation of caspase-3 at 10 uM by FITC-DEVD-FMK based flow cytometric analysis (reference value: 2.8%)
[30] = test system: Mus musculus; test: Down regulation of Bak expression in BALB/C nude mouse xenografted with human T24 cells at 6 to 12 mg/kg, ip administered every 2 days for 16 days by immunoblot analysis

Sequence of Cellular tumor antigen p53 (Homo sapiens) (P04637 whole entry, looked up): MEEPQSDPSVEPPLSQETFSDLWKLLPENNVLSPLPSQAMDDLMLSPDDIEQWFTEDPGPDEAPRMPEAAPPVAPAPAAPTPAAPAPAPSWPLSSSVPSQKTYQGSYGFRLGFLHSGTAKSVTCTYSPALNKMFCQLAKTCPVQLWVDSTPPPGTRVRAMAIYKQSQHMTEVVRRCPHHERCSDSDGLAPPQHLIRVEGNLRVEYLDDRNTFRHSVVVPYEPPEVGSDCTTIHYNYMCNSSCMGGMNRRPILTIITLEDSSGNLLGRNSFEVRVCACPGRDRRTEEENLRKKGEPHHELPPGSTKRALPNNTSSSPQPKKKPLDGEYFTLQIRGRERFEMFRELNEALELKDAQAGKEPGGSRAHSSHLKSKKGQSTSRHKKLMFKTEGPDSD

Compound `CN(C)CCNc1nn2c(=O)c3cc(Br)ccc3nc2c2ccccc12` has an Activity [1] of 48.49%, an Activity [2] of 39.51% and an Activity [3] of 12%. The Activity [4] was 12.13%, the Activity [5] was 23.67% and the Activity [6] was “Dose-dependent effect”. For the same compound, the Activity [7] was “inactive”, the Activity [8] was “Active” and the Activity [9] was “inactive”. For the same compound, the Activity [10] was “Dose-dependent effect”, the Activity [11] was “Dose-dependent effect” and the Activity [12] was “inactive”. For the same compound, the Activity [13] was “Active”, the pIC50 [14] was 5.30 and the pIC50 [15] was 5.21. For the same compound, the inhibition in vivo at 6 mg/kg [16] was 44.8%, the Activity [17] was “Non-Toxic” and the Activity [18] was “Active”. For the same compound, the Activity [19] was “inactive”, the Activity [20] was 93.5% and the Activity [21] was 0%. For the same compound, the Activity [22] was 89.4%, the Activity [23] was 10.6% and the Activity [24] was 0%. The Activity [25] was “Active”, the Activity [26] was 0.661% and the Activity [27] was 21.8%. The Activity [28] was 17.6%, the Activity [29] was 50% and the Activity [30] was “Active”.
